Laboratory results taken from publication PMC4111403 (Journal of Medicinal Chemistry, 2014).

Tests used:
[1] = system: acetylated α-tubulin (AcTub) in QBI293 cells; assay: QBI293 cell AcTub; type: cell-based; details: for activity in AcTub assay: 1 μM; for increase of cellular AcTub (words, Figure 2): compared with 1
Summary of the method: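 QBI293 cells are an HEK293 derivative. Tubulin acetylation, which occurs on polymerized tubulin, serves as the cellular read-out of MT stabilization. Test compounds were run at 0.1 or 1 μM. AcTub was expressed relative to vehicle-treated cells and to a 0.1 μM reference MT-stabilizer positive control. Significance was assessed by two-tailed t-test.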

Pgp transporter = details: cited from earlier work
[2] = system: acetylated α-tubulin (AcTub) in QBI293 cells; details: 50–500 nM concentrations ref 8; cited from earlier work
[3] = system: AcTub levels in brain homogenates; details: single ip injection 1–6 mg/kg, mice ref 4; cited from earlier work
β-tubulin = β-tubulin ref 28; cited from earlier work
human Pgp = human Pgp (Homo sapiens, UniProt P08183); assay: Pgp-interaction assay; type: cell-based; details: NCI/ADR-RES cells
QBI293 cells = assay: AcTub immunofluorescence of QBI293 cells; type: cell-based; details: 4 h incubation; 2 at 100 nM, colchicine at 1 μM
[4] = system: Pgp-expressing cancer cell lines; details: cited from earlier work
[5] = 16 h brain and plasma PK study after ip dosing; type: in vivo, CD1 mice; details: for brain penetration / BBB permeability: mouse, ip dosing; for half-life: CD1, mouse, ip, 5 mg/kg
Summary of the method: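 2-month-old CD1 mice (20 g average). Plasma from EDTA-collected blood spun 4500g, 10 min, 4 °C; brain hemispheres sonicated in 10 mM ammonium acetate pH 5.7 (1:2 w/v). Acetonitrile-precipitated supernatants quantified by LC–MS/MS (positive ESI, MRM) against spiked-matrix standards 0.005–5 μM.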

[6] = Brain and plasma levels 2 h after oral administration; type: in vivo, mice; details: 2 h after oral administration of 10 mg/kg
Summary of the method: (§1)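 Dosing in 2-month-old CD1 mice (20 g average). Brain hemispheres homogenized by sonication in 10 mM ammonium acetate pH 5.7 (1:2 w/v); plasma from EDTA blood centrifuged 4500g, 10 min, 4 °C. Samples precipitated with acetonitrile, spun 15 000g, then analysed by UPLC–MS/MS with positive ESI and MRM. Quantified against brain- and plasma-matrix standard curves spanning 0.005–5 μM.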

[7] = Unbound fraction in brain homogenate by equilibrium dialysis; type: in vitro ADME; details: ratio of brain Fu values
[8] = system: AcTub levels in brain homogenates; assay: Brain pharmacodynamic effect: AcTub levels in brain homogenates; type: in vivo, WT mice; details: 1 mg/kg daily ip for 4 or 6 days, n = 3
tau transgenic (Tg) mice = details: tau Tg mice with brain stem and spinal cord tau pathology ref 5; cited from earlier work
[9] = Brain and plasma compound concentration 1 h after ip injection; type: in vivo, CD1 mice; details: 1 h after ip injection of 5 mg/kg, mouse
Summary of the method: as §1

Sequence of human Pgp (P08183 whole entry): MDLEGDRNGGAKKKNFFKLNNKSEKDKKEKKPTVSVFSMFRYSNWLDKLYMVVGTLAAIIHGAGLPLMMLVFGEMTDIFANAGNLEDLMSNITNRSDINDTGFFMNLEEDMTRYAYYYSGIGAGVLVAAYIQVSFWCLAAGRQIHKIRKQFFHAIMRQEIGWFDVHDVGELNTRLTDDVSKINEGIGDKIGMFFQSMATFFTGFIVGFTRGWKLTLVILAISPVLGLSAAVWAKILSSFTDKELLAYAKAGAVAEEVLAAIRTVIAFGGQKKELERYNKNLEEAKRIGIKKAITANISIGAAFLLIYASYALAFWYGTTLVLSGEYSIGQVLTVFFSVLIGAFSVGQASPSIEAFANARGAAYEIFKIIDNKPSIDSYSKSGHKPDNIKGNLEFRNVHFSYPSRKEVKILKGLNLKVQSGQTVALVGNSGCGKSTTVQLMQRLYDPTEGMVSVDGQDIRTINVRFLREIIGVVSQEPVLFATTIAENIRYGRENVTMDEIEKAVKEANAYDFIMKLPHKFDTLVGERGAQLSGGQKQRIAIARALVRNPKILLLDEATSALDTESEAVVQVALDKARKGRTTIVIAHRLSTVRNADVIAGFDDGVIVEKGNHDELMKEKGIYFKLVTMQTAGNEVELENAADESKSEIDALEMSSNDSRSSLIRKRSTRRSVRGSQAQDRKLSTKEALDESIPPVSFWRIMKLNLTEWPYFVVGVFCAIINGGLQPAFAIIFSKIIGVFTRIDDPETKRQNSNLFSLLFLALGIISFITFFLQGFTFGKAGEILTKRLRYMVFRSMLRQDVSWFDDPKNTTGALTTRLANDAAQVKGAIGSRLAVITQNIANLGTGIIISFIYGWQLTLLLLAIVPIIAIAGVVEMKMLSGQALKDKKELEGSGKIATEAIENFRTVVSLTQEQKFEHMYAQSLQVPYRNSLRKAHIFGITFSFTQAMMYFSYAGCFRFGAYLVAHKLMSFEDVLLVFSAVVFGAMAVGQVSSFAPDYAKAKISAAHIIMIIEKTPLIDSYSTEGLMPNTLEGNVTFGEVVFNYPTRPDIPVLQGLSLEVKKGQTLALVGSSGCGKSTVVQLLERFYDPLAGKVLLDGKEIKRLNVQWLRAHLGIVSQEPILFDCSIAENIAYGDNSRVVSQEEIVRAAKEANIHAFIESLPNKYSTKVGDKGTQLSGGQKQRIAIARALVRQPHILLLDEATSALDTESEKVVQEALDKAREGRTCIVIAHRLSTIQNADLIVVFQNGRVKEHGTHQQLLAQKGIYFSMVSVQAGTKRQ

Compound: 5-(4-Chlorophenyl)-6-methyl-4-(2,4,6-trifluorophenyl)pyridazin-3(2H)-one [Compound 6, reference compound]
- activity in AcTub assay [1]: essentially inactive
- AcTub fold-change relative to vehicle control ([1]; compound at 1 μM): 1.5 ± 0.8^ns fold-change

Compound: C/C1=C/C[C@@H](/C(C)=C/c2csc(C)n2)OC(=O)C[C@H](O)C(C)(C)C(=O)[C@H](C)[C@@H](O)[C@@H](C)CCC1 [Compound 1, epothilone D]
- Pgp transporter inhibition (Pgp transporter): inhibitor of the Pgp transporter
- elevation of AcTub levels in cells [2]: significant elevation
- elevation in AcTub levels in brain homogenates [3]: significant elevation

Compound: CNCCCOc1cc(F)c(-c2c(Cl)nc3ncnn3c2N[C@@H](C)C(F)(F)F)c(F)c1 [Compound 2, (S)-5-Chloro-6-(2,6-difluoro-4-(3-(methylamino)propoxy)phenyl)-N-(1,1,1-trifluoropropan-2-yl)[1,2,4]triazolo[1,5-a]pyrimidin-7-amine]
- competition for the taxane/epothilone binding site (β-tubulin): not to compete
- effect on vinblastine binding (β-tubulin): did affect vinblastine binding
- effect on Pgp function (calcein-AM transport) (human Pgp): did not interfere appreciably with Pgp function
- AcTub staining by immunofluorescence (QBI293 cells): large increase in AcTub-positive structures
- activity against Pgp-expressing cancer cell lines [4]: active
- increase of cellular AcTub (words, Figure 2) [1]: significant increase
- brain penetration / BBB permeability [5]: negligible brain penetration

Compound: Cc1nnc(Cl)c(-c2c(F)cc(F)cc2F)c1-c1ccc(Cl)s1 [Compound 7, 3-Chloro-5-(5-chlorothiophen-2-yl)-6-methyl-4-(2,4,6-trifluorophenyl)pyridazine, reference compound]
- activity in AcTub assay [1]: essentially inactive

Compound: C[C@H](Nc1c(-c2c(F)cc(OCCCN(C)C)cc2F)c(Cl)nc2ncnn12)C(F)(F)F [Compound 9, (S)-5-Chloro-6-(4-(3-(dimethylamino)propoxy)-2,6-difluorophenyl)-N-(1,1,1-trifluoropropan-2-yl)[1,2,4]triazolo[1,5-a]pyrimidin-7-amine]
- brain and plasma levels after oral dosing [6]: micromolar levels
- brain Fu value of 9 relative to 20 [7]: ~3 fold
- effect on Pgp function (calcein-AM transport) (human Pgp): did not interfere appreciably with Pgp function
- PD response: AcTub level in brain [8]: significant PD response
- increase of cellular AcTub (words, Figure 2) [1]: large increase
- AcTub fold-change relative to vehicle control (numbers in parentheses) ([1]; compound at 0.1 μM): (2.0 ± 1.4) fold-change
- half-life ([5]; brain): > 2 h
- half-life ([5]; plasma): > 2 h
- brain penetration / BBB permeability [5]: relatively limited

Compound: C[C@H](Nc1nc(-c2cnccn2)nc(Cl)c1-c1c(F)cc(F)cc1F)C(F)(F)F [Compound 20, (S)-6-Chloro-2-(pyrazin-2-yl)-5-(2,4,6-trifluorophenyl)-N-(1,1,1-trifluoropropan-2-yl)pyrimidin-4-amine]
- brain and plasma levels after oral dosing [6]: micromolar levels
- effect on Pgp function (calcein-AM transport) (human Pgp): did not interfere appreciably with Pgp function
- PD response: AcTub level in brain [8]: significant PD response
- increase of cellular AcTub (words, Figure 2) [1]: large increase
- brain penetration / BBB permeability [5]: can readily partition across the BBB

Compound: CC(C)Nc1c(-c2c(F)cc(F)cc2F)c(Cl)nc2nccnc12 [Compound 37, 6-Chloro-N-isopropyl-7-(2,4,6-trifluorophenyl)pyrido[2,3-b]pyrazin-8-amine]
- activity in AcTub assay [1]: essentially inactive

Compound: COc1cc2c(c(OC)c1OC)-c1ccc(OC)c(=O)cc1[C@@H](NC(C)=O)CC2 [colchicine]
- AcTub staining by immunofluorescence (QBI293 cells): significant loss of AcTub staining

Compound: CC(=O)O[C@H]1C(=O)[C@@]2(C)[C@H]([C@H](OC(=O)c3ccccc3)[C@]3(O)C[C@H](OC(=O)[C@H](O)[C@@H](NC(=O)c4ccccc4)c4ccccc4)C(C)=C1C3(C)C)[C@]1(OC(C)=O)CO[C@@H]1C[C@@H]2O [paclitaxel]
- effect on neurodegenerative phenotype of tau Tg mice (tau transgenic (Tg) mice): improve the neurodegenerative phenotype

Compound: (S)-N-(3-(4-(5-Chloro-7-((1,1,1-trifluoropropan-2-yl)amino)[1,2,4]triazolo[1,5-a]pyrimidin-6-yl)-3,5-difluorophenoxy)propyl)pivalamide [Compound 16]
- B/P (brain-to-plasma ratio) [9]: 0.12 ± 0.03
- brain concentration [9]: 170 ± 10 nM
- plasma concentration [9]: 1500 ± 500 nM
- AcTub fold-change relative to vehicle control ([1]; compound at 1 μM): 2.4 ± 0.9 fold-change
- AcTub fold-change relative to 0.1 μM 2 ([1]; compound at 1 μM, relative to positive control 0.1 μM 2): 0.7 ± 0.1 fold-change
